NTR1 agonist = agonists of human neurotensin receptor NTR1 | P30989 | NTR1-U2OS beta-arrestin-GFP spot imaging, agonist mode | activation, % at 20 µM | 0.17% of 330,000 active;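 active = activation at or above 40% of the spot to cytoplasm intensity ratio, with at least 20 cells analyzed; inconclusive = wells under 20 cells, flagged as cytotoxic or low count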
Target sequence (P30989 whole entry, looked up): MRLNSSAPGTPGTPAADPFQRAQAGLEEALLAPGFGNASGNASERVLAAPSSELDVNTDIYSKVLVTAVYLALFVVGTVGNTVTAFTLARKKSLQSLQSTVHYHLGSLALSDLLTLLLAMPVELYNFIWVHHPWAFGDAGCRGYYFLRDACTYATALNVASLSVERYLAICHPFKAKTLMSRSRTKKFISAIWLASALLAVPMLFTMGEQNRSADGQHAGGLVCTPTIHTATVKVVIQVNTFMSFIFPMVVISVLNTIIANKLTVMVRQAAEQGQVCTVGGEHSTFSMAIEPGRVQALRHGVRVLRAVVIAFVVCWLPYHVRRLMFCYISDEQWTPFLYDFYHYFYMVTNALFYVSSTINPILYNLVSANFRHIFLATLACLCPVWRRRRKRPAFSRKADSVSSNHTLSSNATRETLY
Vif inh = blocks HIV Vif function; HEK293T cells, Vif self-association by quenched fluorescence, imaging, 24 h; inhibition, % at 7.49 µM; 0.35% of 340,000 active; AID 602346; in the data active = inhibition above about 50%, passing the limit was not always enough; inconclusive = no clear call, values can overlap the other calls; inactive = below about 31%
SR-BI DiI-HDL act = activators of SR-BI mediated HDL lipid uptake; CHO ldlA[mSR-BI] cells, DiI-HDL uptake fluorescence, 3 h; 100 = double the neutral-control signal; activation, % at 12.5 µM; 0.096% of 320,000 active;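 active = mean replicate activation of at least 60% and every replicate at or above 60%; inconclusive = mean or all-replicate condition met, but not both; inactive = mean below 60% and not all replicates reaching 60%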
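Assay system: LDL receptor-deficient CHO ldlA cells overexpressing murine SR-BI / Medium: BSA-supplemented, HEPES-buffered Ham's F12, pH 7.4 / Probe or stimulus: DiI-labelled HDL at 10 µg/mL final / Timing: compound with DiI-HDL co-incubation, 3 h at 37 °C / Technique: bottom-read cell fluorescence after medium removal, ex 550/em 595 nm / Measure: HDL uptake via cellular fluorescence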
V-ATPase pHluor = regulators of yeast V-ATPase proton transport; S. cerevisiae, pHLuorin cytosolic pH fluorescence; AID 504577; 0.37% of 350,000 active; response, % at 10 µM; in the data active = response mostly above about 7.3%, no sharp cut-off; inactive = mostly below about 5.4%; note: actives read high
SR-BI HDL uptake = mouse SR-BI HDL lipid transfer inhibition; Q61009; ldlA[mSR-BI] CHO cells, DiI-HDL uptake fluorescence, 3 h; inhibition, % at 12.5 µM; 0.96% of 320,000 active; AID 488896;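 active = mean replicate inhibition of at least 70% and a set share of replicates each scoring 70 or more; inconclusive = meets just one of the two criteria; inactive = fails both criteria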
CaV13 ICDI inh = Primary screen for inhibitors of IQ motif and Ca2+-dependent inactivation inhibitor domain binding in CACNA1D, Förster resonance energy transfer in living cells, …; HEK cells, CFP/YFP FRET ICDI-IQ, plate reader, 10 min; percent FRET-ratio fall versus neutral wells; inhibition, % at 12.3 µM; 0.098% of 340,000 active; AID 743397;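 active = mean replicate inhibition of at least 30% and at least 1% of replicates passing that level; inconclusive = only one of the two criteria is met; inactive = neither criterion is met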
Of the large screens only hits and unclear results are named; the others gave an inactive call. Most compounds without a hit are left out; they make up all but 1.7% or so of the library.

CCOC(=O)C1(Cc2cccc(OC)c2)CCN(CCO)CC1	Vif inh 66
O=c1c2c(-c3ccccc3)csc2ncn1/N=C/c1ccc(O)c([N+](=O)[O-])c1	none
COc1ccccc1C(=O)COC(=O)c1cc(=O)[nH]c2ccccc12	none
O=C(COC(=O)COc1ccc(Cl)cc1Br)NC1CCCC1	none (no result: NTR1 agonist, Vif inh, SR-BI DiI-HDL act, SR-BI HDL uptake)
N#CCC(=O)N/N=C/c1cc([N+](=O)[O-])ccc1N1CCCC1	none
C=C(C)CN(CC)C(=O)CSc1nc2ncc(Cl)cc2[nH]1	none
COc1ccc(C(=O)Nc2nc3ccc(OC)cc3s2)cc1	none
CCC(=O)N(c1nnc(SCC(=O)c2ccc[nH]2)s1)C1CC1	V-ATPase pHluor 18
NC(=O)[C@H]1CC2(CC(c3cccc(NC(=O)COc4ccc(Cl)cc4)c3)=NO2)CN1C(=O)c1ccccc1C(=O)c1ccccc1 (stereo not given in full)	SR-BI HDL uptake 76.7
CCOC(=O)c1c(C)[nH]c(C2=NNC(=NC3CC3)SC2)c1C	none (no result: CaV13 ICDI inh)
Cc1cc(S(=O)(=O)NC(C)c2nnc3ccccn23)ccc1Br (stereo not given)	none
Cc1nc2ccccn2c(=O)c1NC(=O)c1ccc2c(c1)OCO2	none (no result: NTR1 agonist, SR-BI DiI-HDL act, SR-BI HDL uptake)
CCCCN(CCCC)C(=S)N/N=C/c1c(C)[nH]n(-c2ccccc2)c1=O	none
CC(=O)c1cccc(NC(=S)NC(=O)C(C)C)c1	Vif inh 87
CCOC(=O)c1ccc(-c2ccc(/C=N/NC(=O)Cc3nnc(N)s3)o2)cc1	none
Cc1cc(O)c2c(c1O)C(=O)[C@]13C(=C2O)C(=O)[C@@H]2[C@@H](O)[C@H]1[C@@H]1[C@H](O)[C@H]3C(=O)C3=C(O)c4c(O)cc(C)c(O)c4C(=O)[C@]312	SR-BI HDL uptake 94.9 (no result: CaV13 ICDI inh)
Cc1ccc(S(=O)(=O)N2CCN(C(=O)CNC(=O)c3ccc(Br)o3)CC2)cc1	none
CCn1cc(C(=O)NCCC(C)C)c(=O)c2cc(F)c(N3CCN(C)CC3)cc21	none (no result: SR-BI DiI-HDL act, SR-BI HDL uptake)
Cc1cc(C(=O)N/N=C/c2c(C)[nH]n(-c3ccccc3)c2=O)n[nH]1	none
COC(=O)C1SCC2C(=O)N(Cc3cccc(C)c3)CC(=O)N21 (stereo not given)	Vif inh 128
O=C(CC12CC3CC(CC(C3)C1)C2)NCc1ccccc1	none
COc1ccc(C(=O)Nc2cccc(-c3ccc(N4CCOCC4)nn3)c2)cc1OC	SR-BI HDL uptake 75.3
CCOC(=O)c1sc(NC(=O)Nc2ccc(Cl)cc2)cc1C	SR-BI HDL uptake 76
CCCCOC(=O)C[N+](C)(C)CCOC1CC2CCC1(C)C2(C)C (stereo not given)	none
Nc1nnn(CC(=O)N/N=C/c2cccc(Cl)c2)n1	Vif inh 61
C/C(=N\NC(N)=S)c1ccc2c(c1)OCCO2	SR-BI HDL uptake 76
CCN(C(=O)CO/N=C/c1ccc(OC)cc1OC)c1c(N)n(Cc2ccccc2)c(=O)[nH]c1=O	none
Cn1c(N)c(C(=O)COC(=O)c2cc(S(=O)(=O)NCc3ccccc3)ccc2O)c(=O)n(C)c1=O	none (no result: NTR1 agonist)
CC1CN(Cc2nc3c(c(=O)n(C)c(=O)n3C)n2CCCO)CC(C)O1 (stereo not given)	none
CCCCN1C(=O)/C(=C/C=C2\Oc3ccccc3N2CC)SC1=S	Vif inh 69.3, SR-BI HDL uptake 89.1 (no result: NTR1 agonist)
COc1ccccc1NC(=O)Cn1cnc2sc(C(=O)Nc3ccc(OC)c(OC)c3)c(C)c2c1=O	SR-BI HDL uptake 83.0
CCOC(=O)C(NC(=O)c1ccccc1)(OCC1(CC)COC1)C(F)(F)F (stereo not given)	CaV13 ICDI inh 41
Cc1cc(C(=O)Nc2sc3c(c2C#N)CCC(C)C3)cs1 (stereo not given)	SR-BI HDL uptake 75
O=C(Nc1cccc(C(=O)O)c1)/C(=C\c1ccc(F)cc1)NC(=O)c1ccco1	Vif inh 64.5 (no result: SR-BI DiI-HDL act, SR-BI HDL uptake)
Cc1ccc(C(=O)NC(=S)Nc2ccc(-c3cc4ccccc4oc3=O)cc2)c(C)c1	SR-BI HDL uptake 82.0 (no result: CaV13 ICDI inh)
O=C(COC(=O)c1ccc(S(=O)(=O)Nc2ccccc2)cc1)NC1CCCC1	none
O=[N+]([O-])c1ccc(N2CCN(S(=O)(=O)c3ccc(Cl)cc3)CC2)cc1NCC1CCCO1 (stereo not given)	Vif inh 57
